Assay results from ChEMBL document CHEMBL1125267, “Linear discriminant and multiple regression analyses of anticoccidial triazines” (1991).

assay: Minimum effective concentration (MEC) value was determined as a measure of anti-coccidial activity (MEC is expressed as mmol/kg of feed).; assay type: functional
Procedure, shortened: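 Dietary activity was graded by the lowest effective feed level, originally in ppm and converted to mmol/kg of feed. Where MEC was only bounded (>250 ppm or >500 ppm), it was assigned the next higher feed level.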

With `O=c1cnn(-c2ccc(S(=O)(=O)N3CCOCC3)c(Cl)c2)c(=O)[nH]1` as the compound, how does the MEC read?
Its MEC is 30 p.p.m.

For `Cc1cc(-n2ncc(=O)[nH]c2=O)cc(C)c1S(=O)(=O)N1CCOCC1`, which MEC is on record?
The MEC was 15 p.p.m.

For `O=c1cnn(-c2cc(Cl)c(S(=O)(=O)N3CCOCC3)c(Cl)c2)c(=O)[nH]1`, which MEC is on record?
Its MEC is 30 p.p.m.

Which MEC does the source give for `O=c1cnn(-c2cccc(Cl)c2)c(=O)[nH]1` here?
Its MEC is 125 p.p.m.

Which MEC does the source give for `Cc1cc(C)cc(-n2ncc(=O)[nH]c2=O)c1` here?
Its MEC is 30 p.p.m.

For `Cc1cc(Cl)cc(-n2ncc(=O)[nH]c2=O)c1`, which MEC is on record?
Its MEC is 15 p.p.m.

With `O=c1cnn(-c2ccc(S(=O)(=O)c3ccc(Cl)cc3)cc2)c(=O)[nH]1` as the compound, how does the MEC read?
The MEC was 4 p.p.m.

With `Cc1cc(-n2ncc(=O)[nH]c2=O)cc(Cl)c1Sc1ccc(Cl)cc1` as the compound, how does the MEC read?
Its MEC is 0.2 p.p.m.

With `COc1c(Cl)cc(-n2ncc(=O)[nH]c2=O)cc1Cl` as the compound, how does the MEC read?
Its MEC is 250 p.p.m.

With `O=c1cnn(-c2cc(Cl)c(S(=O)(=O)c3ccc(Cl)cc3)c(Cl)c2)c(=O)[nH]1` as the compound, how does the MEC read?
The MEC was 0.5 p.p.m.

With `O=c1cnn(-c2cc(Cl)cc(Cl)c2)c(=O)[nH]1` as the compound, how does the MEC read?
The MEC was 4 p.p.m.

For `O=c1cnn(-c2ccccc2)c(=O)[nH]1`, which MEC is on record?
Its MEC is 500 p.p.m.

With `O=c1cnn(-c2ccc(Sc3ccc(Cl)cc3)c(Cl)c2)c(=O)[nH]1` as the compound, how does the MEC read?
Its MEC is 2 p.p.m.

Which MEC does the source give for `O=c1cnn(-c2cc(Cl)c(Sc3ccc(Cl)cc3)c(Cl)c2)c(=O)[nH]1` here?
Its MEC is 0.2 p.p.m.

Which MEC does the source give for `O=c1cnn(-c2ccc(S(=O)(=O)c3ccc(Br)cc3)cc2)c(=O)[nH]1` here?
The MEC was 8 p.p.m.

Which MEC does the source give for `Cc1cc(-n2ncc(=O)[nH]c2=O)cc(C)c1S(=O)(=O)c1ccc(Cl)cc1` here?
The MEC was 1 p.p.m.

With `Cc1cc(-n2ncc(=O)[nH]c2=O)cc(C)c1[S+]([O-])c1ccc(Cl)cc1` (centres undefined) as the compound, how does the MEC read?
Its MEC is 1 p.p.m.

Which MEC does the source give for `Cc1cc(-n2ncc(=O)[nH]c2=O)cc(Cl)c1S(=O)(=O)c1ccc(Cl)cc1` here?
The MEC was 8 p.p.m.

Which MEC does the source give for `O=c1cnn(-c2ccc(S(=O)(=O)c3ccccc3)cc2)c(=O)[nH]1` here?
Its MEC is 30 p.p.m.

With `O=C(c1ccc(Cl)cc1)c1c(Cl)cc(-n2ncc(=O)[nH]c2=O)cc1Cl` as the compound, how does the MEC read?
The MEC was 0.5 p.p.m.

For `CS(=O)(=O)c1ccc(-n2ncc(=O)[nH]c2=O)cc1`, which MEC is on record?
Its MEC is 500 p.p.m.

For `O=c1cnn(-c2ccc([N+](=O)[O-])cc2)c(=O)[nH]1`, which MEC is on record?
Its MEC is 250 p.p.m.

With `O=c1cnn(-c2ccc(Oc3ccccc3)cc2)c(=O)[nH]1` as the compound, how does the MEC read?
The MEC was 500 p.p.m.

Which MEC does the source give for `O=c1cnn(-c2ccc(Oc3ccc(I)cc3)c(Cl)c2)c(=O)[nH]1` here?
The MEC was 7.5 p.p.m.

With `CSc1ccc(Oc2ccc(-n3ncc(=O)[nH]c3=O)cc2C)cc1` as the compound, how does the MEC read?
Its MEC is 2 p.p.m.

Which MEC does the source give for `Cc1cc(-n2ncc(=O)[nH]c2=O)ccc1Oc1ccc(Br)cc1` here?
The MEC was 7.5 p.p.m.

For `CSc1ccc(Oc2ccc(-n3ncc(=O)[nH]c3=O)cc2Cl)cc1`, which MEC is on record?
The MEC was 3.8 p.p.m.

Which MEC does the source give for `CC(=O)c1ccc(Sc2c(C)cc(-n3ncc(=O)[nH]c3=O)cc2Cl)cc1` here?
The MEC was 0.25 p.p.m.

With `O=c1cnn(-c2ccc(Oc3ccc4cc(Br)ccc4c3)c(Cl)c2)c(=O)[nH]1` as the compound, how does the MEC read?
Its MEC is 7.5 p.p.m.

With `O=c1cnn(-c2ccc(Sc3ccc4ccccc4c3)c(Cl)c2)c(=O)[nH]1` as the compound, how does the MEC read?
Its MEC is 125 p.p.m.

For `CSc1ccc(Oc2c(C)cc(-n3ncc(=O)[nH]c3=O)cc2C)cc1`, which MEC is on record?
The MEC was 2 p.p.m.

For `COc1cc(-n2ncc(=O)[nH]c2=O)cc(OC)c1OC`, which MEC is on record?
Its MEC is 1000 p.p.m.

For `CC(=O)c1ccc(Oc2c(C)cc(-n3ncc(=O)[nH]c3=O)cc2Cl)cc1`, which MEC is on record?
Its MEC is 2 p.p.m.

With `Cc1cc(-n2ncc(=O)[nH]c2=O)ccc1Oc1ccc(Cl)cc1Cl` as the compound, how does the MEC read?
The MEC was 7.5 p.p.m.

For `Cc1cc(-n2ncc(=O)[nH]c2=O)ccc1Oc1ccc(Cl)cc1`, which MEC is on record?
The MEC was 60 p.p.m.

Which MEC does the source give for `O=c1cnn(-c2cccc(C(F)(F)F)c2)c(=O)[nH]1` here?
The MEC was 30 p.p.m.

With `Cc1cc(-n2ncc(=O)[nH]c2=O)cc(Cl)c1Oc1ccc(Cl)cc1` as the compound, how does the MEC read?
Its MEC is 3.8 p.p.m.

For `CSc1ccc(Oc2c(C)cc(-n3ncc(=O)[nH]c3=O)cc2C)cc1C`, which MEC is on record?
The MEC was 2 p.p.m.

With `Cc1cc(-n2ncc(=O)[nH]c2=O)ccc1Oc1ccc(S(C)(=O)=O)cc1` as the compound, how does the MEC read?
The MEC was 4 p.p.m.

Which MEC does the source give for `Cc1cc(-n2ncc(=O)[nH]c2=O)cc(Cl)c1Oc1ccc(C(C)O)cc1` (centres undefined) here?
Its MEC is 2 p.p.m.

For `CCN(C)S(=O)(=O)c1ccc(Oc2c(C)cc(-n3ncc(=O)[nH]c3=O)cc2Cl)c(Cl)c1`, which MEC is on record?
Its MEC is 3.8 p.p.m.

For `Cc1cc(-n2ncc(=O)[nH]c2=O)cc(Cl)c1Oc1ccc(S(=O)(=O)NC2CC2)cc1Cl`, which MEC is on record?
The MEC was 15 p.p.m.

With `O=c1cnn(-c2cc(Cl)c(Cc3ccc(Cl)cc3)c(Cl)c2)c(=O)[nH]1` as the compound, how does the MEC read?
Its MEC is 0.25 p.p.m.

Which MEC does the source give for `O=c1cnn(-c2ccc(Oc3ccc(Cl)cc3Cl)c(Cl)c2)c(=O)[nH]1` here?
The MEC was 7.5 p.p.m.

For `O=c1cnn(-c2ccc(F)c(C(F)(F)F)c2)c(=O)[nH]1`, which MEC is on record?
The MEC was 15 p.p.m.

For `N#Cc1cccc(-n2ncc(=O)[nH]c2=O)c1`, which MEC is on record?
Its MEC is 30 p.p.m.

With `O=c1cnn(-c2ccc(Cc3ccc(Cl)cc3)c(Cl)c2)c(=O)[nH]1` as the compound, how does the MEC read?
Its MEC is 8 p.p.m.

For `COc1cc(OC)cc(-n2ncc(=O)[nH]c2=O)c1`, which MEC is on record?
Its MEC is 500 p.p.m.

For `O=c1cnn(-c2ccc(Br)c(C(F)(F)F)c2)c(=O)[nH]1`, which MEC is on record?
The MEC was 15 p.p.m.

Which MEC does the source give for `O=c1cnn(-c2ccc(C(O)c3ccc(Cl)cc3)c(Cl)c2)c(=O)[nH]1` (centres undefined) here?
The MEC was 2 p.p.m.

Which MEC does the source give for `Cc1cc(-n2ncc(=O)[nH]c2=O)cc(C)c1C(=O)c1ccc(Cl)cc1` here?
The MEC was 15 p.p.m.

With `Cc1cc(-n2ncc(=O)[nH]c2=O)ccc1C(O)c1ccccc1` (centres undefined) as the compound, how does the MEC read?
Its MEC is 30 p.p.m.

Which MEC does the source give for `N#CC(c1ccc(Cl)cc1)c1c(Cl)cc(-n2ncc(=O)[nH]c2=O)cc1Cl` (centres undefined) [DICLAZURIL] here?
Its MEC is 0.1 p.p.m.

For `Cc1cc(-n2ncc(=O)[nH]c2=O)cc(C)c1Sc1ccc(Cl)cc1` [TIAZURIL], which MEC is on record?
Its MEC is 0.5 p.p.m.
